Common to all, as to format: cell-based
For assay [1], the target named is T1, Toll-like receptor 4 (Mus musculus) (UniProt Q9QUK6).
T1 sequence (whole entry): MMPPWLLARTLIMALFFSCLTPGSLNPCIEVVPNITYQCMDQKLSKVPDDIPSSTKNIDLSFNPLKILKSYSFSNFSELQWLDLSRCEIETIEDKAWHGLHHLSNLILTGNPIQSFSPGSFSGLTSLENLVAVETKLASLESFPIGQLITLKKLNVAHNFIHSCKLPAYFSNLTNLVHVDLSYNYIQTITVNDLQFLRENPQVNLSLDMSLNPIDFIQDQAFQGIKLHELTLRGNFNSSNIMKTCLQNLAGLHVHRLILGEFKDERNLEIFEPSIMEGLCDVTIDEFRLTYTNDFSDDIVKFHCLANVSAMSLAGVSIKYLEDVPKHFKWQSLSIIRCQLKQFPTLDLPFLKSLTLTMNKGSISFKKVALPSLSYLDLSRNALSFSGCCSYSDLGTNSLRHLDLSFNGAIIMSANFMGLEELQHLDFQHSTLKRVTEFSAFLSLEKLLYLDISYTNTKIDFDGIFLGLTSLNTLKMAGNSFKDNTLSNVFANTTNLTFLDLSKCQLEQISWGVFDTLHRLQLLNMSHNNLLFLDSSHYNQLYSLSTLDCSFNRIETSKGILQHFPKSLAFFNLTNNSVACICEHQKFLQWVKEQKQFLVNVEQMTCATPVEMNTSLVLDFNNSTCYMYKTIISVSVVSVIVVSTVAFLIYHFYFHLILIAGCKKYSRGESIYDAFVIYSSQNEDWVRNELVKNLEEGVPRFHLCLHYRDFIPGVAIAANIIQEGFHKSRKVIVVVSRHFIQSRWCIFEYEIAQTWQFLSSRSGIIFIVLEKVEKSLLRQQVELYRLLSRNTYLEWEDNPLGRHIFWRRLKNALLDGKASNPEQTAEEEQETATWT
As to the kind of experiment: Activation of mouse TLR4 transfected in HEK293 cells after 18 hrs by SEAP assay relative to N-cyclohexyl-2-(4-oxo-3-phenyl-4,5-dihydro-3H-pyrimido[5,4-b]indol-2-ylthio)acetamide. Put shortly: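 Mouse TLR4 HEK-Blue cells (2.5 × 10^4/well) given titrated doses 312 nM–10 μM for 18 h, 0.5% DMSO vehicle; SEAP at 630 nm. Percent-activity curves, AUC by trapezoid method, normalized to reference hit set at 100. LPS 10 ng/mL control.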

Assay [2] has as its target Toll-like receptor 2 (Homo sapiens) (UniProt O60603). Kind of assay: Activation of human TLR2 transfected in HEK293 cells at 10 uM after 20 to 24 hrs by SEAP assay.
For assay [3], the target named is T2, Toll-like receptor 9 (Homo sapiens) (UniProt Q9NR96).
T2 sequence (whole entry): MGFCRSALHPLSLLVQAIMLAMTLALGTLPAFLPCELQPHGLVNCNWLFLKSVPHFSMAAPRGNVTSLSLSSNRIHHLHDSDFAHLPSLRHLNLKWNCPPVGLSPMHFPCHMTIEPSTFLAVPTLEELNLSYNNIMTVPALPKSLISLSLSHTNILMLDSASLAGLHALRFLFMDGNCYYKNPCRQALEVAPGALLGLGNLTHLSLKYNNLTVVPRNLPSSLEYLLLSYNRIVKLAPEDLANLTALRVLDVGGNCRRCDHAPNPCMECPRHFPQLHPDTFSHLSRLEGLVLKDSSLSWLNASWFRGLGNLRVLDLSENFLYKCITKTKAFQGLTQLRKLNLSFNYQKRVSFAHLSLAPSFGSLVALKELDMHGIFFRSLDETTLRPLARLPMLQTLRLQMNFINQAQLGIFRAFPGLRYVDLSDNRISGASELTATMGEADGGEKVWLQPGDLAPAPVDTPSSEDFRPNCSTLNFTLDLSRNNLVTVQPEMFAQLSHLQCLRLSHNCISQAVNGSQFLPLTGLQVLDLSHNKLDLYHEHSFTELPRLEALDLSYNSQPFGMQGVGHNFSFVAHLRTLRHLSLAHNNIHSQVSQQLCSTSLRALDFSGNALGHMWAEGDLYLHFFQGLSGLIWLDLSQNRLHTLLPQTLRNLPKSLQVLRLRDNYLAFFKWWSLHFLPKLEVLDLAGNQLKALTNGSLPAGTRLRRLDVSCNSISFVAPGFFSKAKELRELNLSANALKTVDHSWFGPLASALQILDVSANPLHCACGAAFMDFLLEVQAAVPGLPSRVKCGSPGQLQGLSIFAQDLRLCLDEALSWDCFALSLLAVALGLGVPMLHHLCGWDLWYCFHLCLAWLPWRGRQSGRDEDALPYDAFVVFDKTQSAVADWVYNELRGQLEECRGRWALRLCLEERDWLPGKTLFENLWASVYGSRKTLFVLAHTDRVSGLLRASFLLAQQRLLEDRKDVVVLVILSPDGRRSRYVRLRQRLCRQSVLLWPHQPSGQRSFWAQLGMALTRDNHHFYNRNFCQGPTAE
As to the kind of experiment: Activation of human TLR9 transfected in HEK293 cells at 10 uM after 20 to 24 hrs by SEAP assay.

The target in assay [4] is T1, Toll-like receptor 4 (Mus musculus). Kind of assay: Activation of TLR4-mediated type 1 IFN release in C57BL/6 mouse BMDC cells assessed as IP10 level after overnight incubation by ELISA. The method, boiled down:
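Wild-type BMDC incubated overnight with graded concentrations, 0.5% DMSO vehicle; IP-10 in supernatants by ELISA as surrogate of type I IFN. Mean ± SEM of triplicates; two independent experiments.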
On the technique in general: ELISA stands for enzyme-linked immunosorbent assay.

The target of assay [5] is Toll-like receptor 4 (Homo sapiens) (UniProt O00206). Kind of assay: Activation of human TLR4 transfected in HEK293 cells assessed as NFkappaB activation after 20 to 24 hrs by SEAP assay. Put shortly:
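Human or mouse TLR4 HEK-Blue cells (2.5 × 10^4/well) incubated with graded concentrations for 20–24 h; NFκB-driven SEAP in culture supernatant measured colorimetrically.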

Active and inactive are the calls of the source. The calls are words filed in the database; no cut-off is given here.

Chain of Toll-like receptor 2 (Homo sapiens) (O60603 whole entry): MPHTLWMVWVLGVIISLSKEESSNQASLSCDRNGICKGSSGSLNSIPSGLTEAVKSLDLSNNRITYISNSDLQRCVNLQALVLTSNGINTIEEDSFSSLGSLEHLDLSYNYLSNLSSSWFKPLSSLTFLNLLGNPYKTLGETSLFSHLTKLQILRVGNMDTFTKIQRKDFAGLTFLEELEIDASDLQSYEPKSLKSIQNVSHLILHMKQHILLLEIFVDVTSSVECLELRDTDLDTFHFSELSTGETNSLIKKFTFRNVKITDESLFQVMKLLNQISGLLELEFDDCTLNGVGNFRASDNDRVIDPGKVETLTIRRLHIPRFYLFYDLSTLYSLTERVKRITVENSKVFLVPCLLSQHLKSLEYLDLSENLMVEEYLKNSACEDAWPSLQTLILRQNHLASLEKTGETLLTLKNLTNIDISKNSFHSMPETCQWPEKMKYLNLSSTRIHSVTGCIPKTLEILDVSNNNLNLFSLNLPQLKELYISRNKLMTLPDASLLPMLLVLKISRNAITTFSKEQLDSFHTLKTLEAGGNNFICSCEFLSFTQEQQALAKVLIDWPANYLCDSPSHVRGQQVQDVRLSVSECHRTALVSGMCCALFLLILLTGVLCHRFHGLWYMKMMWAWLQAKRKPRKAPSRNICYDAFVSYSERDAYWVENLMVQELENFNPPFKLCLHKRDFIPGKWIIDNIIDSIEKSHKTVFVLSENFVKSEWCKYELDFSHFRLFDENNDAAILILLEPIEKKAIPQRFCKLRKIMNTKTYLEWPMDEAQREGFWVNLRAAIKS
Chain of Toll-like receptor 4 (Homo sapiens) (O00206 whole entry): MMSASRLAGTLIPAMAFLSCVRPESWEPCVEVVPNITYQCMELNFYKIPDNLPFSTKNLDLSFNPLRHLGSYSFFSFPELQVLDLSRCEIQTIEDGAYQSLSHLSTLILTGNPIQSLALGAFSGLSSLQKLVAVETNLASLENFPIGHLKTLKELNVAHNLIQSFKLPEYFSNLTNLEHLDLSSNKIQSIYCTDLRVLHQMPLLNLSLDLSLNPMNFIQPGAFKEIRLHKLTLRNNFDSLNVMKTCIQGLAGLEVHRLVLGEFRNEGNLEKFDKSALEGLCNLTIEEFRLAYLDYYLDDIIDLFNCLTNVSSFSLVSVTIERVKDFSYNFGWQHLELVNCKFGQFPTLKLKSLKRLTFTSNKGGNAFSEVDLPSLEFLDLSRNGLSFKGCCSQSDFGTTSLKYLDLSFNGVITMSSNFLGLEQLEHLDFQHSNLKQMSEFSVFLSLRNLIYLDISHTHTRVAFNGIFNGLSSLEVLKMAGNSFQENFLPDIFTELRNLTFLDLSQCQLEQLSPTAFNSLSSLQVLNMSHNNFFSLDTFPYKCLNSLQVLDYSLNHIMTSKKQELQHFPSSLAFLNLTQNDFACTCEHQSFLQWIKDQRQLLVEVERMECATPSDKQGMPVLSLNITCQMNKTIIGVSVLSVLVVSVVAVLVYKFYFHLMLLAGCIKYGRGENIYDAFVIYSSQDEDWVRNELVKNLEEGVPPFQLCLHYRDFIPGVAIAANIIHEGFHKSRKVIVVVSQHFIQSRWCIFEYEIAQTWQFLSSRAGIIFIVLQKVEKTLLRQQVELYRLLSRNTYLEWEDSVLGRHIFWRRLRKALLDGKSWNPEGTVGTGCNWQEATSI

As for `O=C(CSc1nc2c([nH]c3ccccc32)c(=O)n1-c1ccccc1)NC1CCCCC1`, the Activity in assay [1] was 100%; in assay [4] it was “Dose-dependent effect”; in assay [5], “Dose-dependent effect”. Besides, the result in assay [2] and in assay [3] was inactive.

For the origin of these results see ChEMBL document CHEMBL2384907, “Identification of substituted pyrimido[5,4-b]indoles as selective Toll-like receptor 4 ligands” (J Med Chem, 2013).
